Data taken from ChEMBL document CHEMBL2331225, “Structure-based design, synthesis and evaluation of novel anthra[1,2-d]imidazole-6,11-dione derivatives as telomerase inhibitors and potential for cancer polypharmacology” (Eur J Med Chem, 2013).
Calls of active or inactive are those of the source. The calls are words filed in the database; no cut-off is given here.

How the values were obtained:
SNB-19 = test: Cytotoxicity against human SNB19 cells assessed as cell growth level at 10 uM; type: functional
[1] = Cytotoxicity against human EKVX cells assessed as cell growth level at 10 uM; type: functional
PC-3 [2] = test: Growth inhibition of human PC3 cells after 48 hrs by SRB assay; type: functional, cell-based; settings: PC-3, 48 h
How it was run: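 PC-3 cells were seeded in medium with 5% FBS; after 24 h a plate was fixed with 10% TCA as T₀. Vehicle (0.1% DMSO) or compound was given for 48 h, then cells were TCA-fixed, stained with 0.4% SRB in 1% acetic acid, solubilized in 10 mM Trizma base and read at 515 nm. IC₅₀ is the concentration halving the protein increase seen in controls.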

[3] = target: T1, Telomerase reverse transcriptase (Homo sapiens, UniProt O14746); test: Inhibition of TERT transcriptional activity in human H1299 cells assessed SEAP activity at 100 uM incubated for 24 hrs by SEAP assay; type: cell-based; design: scale not given: the % may be the effect or the level left
How it was run: (§1)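 H1299 stable clones carry the hTERT promoter (−3338 to +1 bp) upstream of SEAP, introduced by electroporation and selected with G418. About 2 × 10³ cells per well were grown 24 h at 37 °C, given fresh medium, then drug for 24 h. Collected media were heated at 65 °C for 10 min, mixed with equal SEAP buffer (2 M diethanolamine, 1 mM MgCl₂, 20 mM L-homoarginine) and p-nitrophenyl phosphate at 12 mM final.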

[4] = target: T1, Telomerase reverse transcriptase; test: Inhibition of TERT transcriptional activity in human H1299 cells assessed SEAP activity at 10 uM incubated for 24 hrs by SEAP assay; type: cell-based; design: scale not given: the % may be the effect or the level left; how it was run: as §1
[5] = target: T1, Telomerase reverse transcriptase; test: Inhibition of TERT transcriptional activity in human H1299 cells assessed SEAP activity at 1 uM incubated for 24 hrs by SEAP assay; type: cell-based; design: scale not given: the % may be the effect or the level left; how it was run: as §1
[6] = Cytotoxicity against human H1299 cells assessed as cell viability at 100 uM after 48 hrs by MTT assay; type: functional; settings: NCI-H1299, 48 h, read-out: Activity
How it was run: (§2)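 H1299 cells at about 2 × 10³ per well were grown 24 h at 37 °C in 5% CO₂. Compounds were dissolved in DMSO just before use and diluted into complete medium. After 48 h exposure, MTT was added for 4 h at 37 °C, then lysis buffer (20% SDS, 50% DMF) for 16 h at 37 °C. Absorbance was read at 550 nm.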

[7] = Cytotoxicity against human H1299 cells assessed as cell viability at 10 uM after 48 hrs by MTT assay; type: functional; settings: NCI-H1299, 48 h, read-out: Activity; how it was run: as §2
[8] = Cytotoxicity against human H1299 cells assessed as cell viability at 1 uM after 48 hrs by MTT assay; type: functional; settings: NCI-H1299, 48 h, read-out: Activity; how it was run: as §2
[9] = target: T1, Telomerase reverse transcriptase; test: Inhibition of TERT activity in human H1299 cells homogenates incubated for 5 mins at 100 uM by TRAP assay; type: cell-free
How it was run: (§3)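 Telomerase-active extracts were prepared from H1299 cells, and lysate protein was measured against BSA standards. Compounds were tested in the TRAP assay, with RNase A-treated extracts as negative controls.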

DU-145 = test: Cytotoxicity against human DU145 cells assessed as cell growth level at 10 uM; type: functional
PC-3 [10] = test: Cytotoxicity against human PC3 cells assessed as cell growth level at 10 uM; type: functional
A498 = test: Cytotoxicity against human A498 cells assessed as cell growth level at 10 uM; type: functional
IMR-90 = test: Cytotoxicity against human IMR90 cells after 48 hrs by MTT assay; type: cell-based; settings: IMR-90, 48 h
[11] = Cytotoxicity against human H1299 cells expressing hTERT and SEAP after 48 hrs by MTT assay; type: cell-based; settings: nci-h1299, 48 h
How it was run: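 H1299 stably carrying P_hTERT-SEAP, about 2 × 10³ cells per well, were grown 24 h at 37 °C, washed with PBS and given fresh medium. Compounds were added at varying amounts for 48 h, and growth was measured by MTT read at 550 nm. Values come from three experiments, with untreated cells set as 100%.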

COLO 205 = test: Cytotoxicity against human COLO205 cells assessed as cell growth level at 10 uM; type: functional
MOLT-4 = test: Cytotoxicity against human MOLT4 cells assessed as cell growth level at 10 uM; type: functional
[12] = target: DNA polymerase I, thermostable (Thermus aquaticus) (UniProt P19821); test: Inhibition of Thermus aquaticus DNA polymerase compound after telomerase extension step and before PCR-amplification step during TRAP assay
How it was run: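 TRAP-m variant: compounds were added after the telomerase extension step and before PCR amplification, using H1299 telomerase extracts, with RNase A-treated extracts as negative control.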

[13] = target: T1, Telomerase reverse transcriptase; test: Inhibition of TERT activity in human H1299 cells homogenates incubated for 5 mins by TRAP assay; type: cell-free; how it was run: as §3
[14] = Cytotoxicity against human NCI-ADR-RES cells assessed as cell growth level at 10 uM; type: functional

Sequence of DNA polymerase I, thermostable (Thermus aquaticus) (P19821 whole entry): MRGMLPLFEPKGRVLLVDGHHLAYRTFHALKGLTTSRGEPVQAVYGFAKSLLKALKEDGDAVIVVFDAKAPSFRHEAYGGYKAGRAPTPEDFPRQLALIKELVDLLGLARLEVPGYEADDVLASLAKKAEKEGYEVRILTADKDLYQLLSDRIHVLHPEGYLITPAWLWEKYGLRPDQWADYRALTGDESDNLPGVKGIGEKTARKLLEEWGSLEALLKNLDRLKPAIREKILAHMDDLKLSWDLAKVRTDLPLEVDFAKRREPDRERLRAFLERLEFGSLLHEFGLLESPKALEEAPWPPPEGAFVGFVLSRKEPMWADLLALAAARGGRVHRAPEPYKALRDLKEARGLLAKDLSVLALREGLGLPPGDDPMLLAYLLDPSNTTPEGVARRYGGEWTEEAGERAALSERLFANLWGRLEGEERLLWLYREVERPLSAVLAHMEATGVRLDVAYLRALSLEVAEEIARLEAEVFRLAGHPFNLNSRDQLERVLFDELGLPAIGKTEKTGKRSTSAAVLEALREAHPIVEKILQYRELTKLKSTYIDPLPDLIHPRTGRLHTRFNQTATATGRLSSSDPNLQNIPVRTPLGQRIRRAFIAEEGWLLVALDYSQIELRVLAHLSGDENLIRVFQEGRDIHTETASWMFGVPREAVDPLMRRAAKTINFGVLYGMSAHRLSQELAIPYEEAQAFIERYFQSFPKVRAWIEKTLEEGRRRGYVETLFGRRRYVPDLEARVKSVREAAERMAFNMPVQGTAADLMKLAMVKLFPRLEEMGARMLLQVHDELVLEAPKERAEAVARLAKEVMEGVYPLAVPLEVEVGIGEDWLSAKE
T1 sequence (O14746 whole entry): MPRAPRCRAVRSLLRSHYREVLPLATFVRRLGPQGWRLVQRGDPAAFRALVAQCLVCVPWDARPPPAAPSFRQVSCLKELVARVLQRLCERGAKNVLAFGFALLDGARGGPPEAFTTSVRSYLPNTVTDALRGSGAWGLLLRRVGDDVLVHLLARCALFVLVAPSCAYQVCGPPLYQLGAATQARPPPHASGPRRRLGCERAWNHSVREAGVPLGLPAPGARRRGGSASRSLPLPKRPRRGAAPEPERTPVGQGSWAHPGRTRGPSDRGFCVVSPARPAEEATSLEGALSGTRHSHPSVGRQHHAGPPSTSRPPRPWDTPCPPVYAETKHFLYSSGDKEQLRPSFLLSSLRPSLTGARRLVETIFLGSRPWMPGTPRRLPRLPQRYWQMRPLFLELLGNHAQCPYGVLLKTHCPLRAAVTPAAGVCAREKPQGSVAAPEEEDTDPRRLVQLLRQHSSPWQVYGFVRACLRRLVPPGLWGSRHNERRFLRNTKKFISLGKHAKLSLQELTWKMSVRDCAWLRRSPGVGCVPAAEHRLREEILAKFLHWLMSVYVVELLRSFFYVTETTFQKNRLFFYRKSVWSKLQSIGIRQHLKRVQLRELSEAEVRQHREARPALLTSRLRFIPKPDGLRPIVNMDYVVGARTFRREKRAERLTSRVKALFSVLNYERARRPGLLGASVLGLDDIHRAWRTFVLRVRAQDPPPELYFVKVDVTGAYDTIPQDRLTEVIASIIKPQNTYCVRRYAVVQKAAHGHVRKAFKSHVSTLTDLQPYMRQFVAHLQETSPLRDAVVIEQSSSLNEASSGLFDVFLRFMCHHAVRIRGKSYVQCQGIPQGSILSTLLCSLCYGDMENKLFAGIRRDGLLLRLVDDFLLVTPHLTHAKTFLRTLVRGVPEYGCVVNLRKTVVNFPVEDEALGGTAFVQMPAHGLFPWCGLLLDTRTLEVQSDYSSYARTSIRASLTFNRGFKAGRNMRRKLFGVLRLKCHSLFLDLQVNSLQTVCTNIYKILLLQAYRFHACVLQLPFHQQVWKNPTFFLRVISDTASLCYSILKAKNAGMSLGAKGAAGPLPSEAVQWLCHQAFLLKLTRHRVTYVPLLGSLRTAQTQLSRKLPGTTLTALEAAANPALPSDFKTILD

## O=C1c2ccccc2C(=O)c2c1ccc1nc(CN3CCN(c4ccccn4)CC3)[nH]c21
SNB-19
  Activity: 81%
[1]
  Activity: 63%
PC-3 [2]
  IC50: > 30 µM
[3]
  Activity: 1%
[4]
  Activity: 57%
[5]
  Activity: 91%
[6]
  viability at 100 µM: 20%
[7]
  viability at 10 µM: 69%
[8]
  viability at 1 µM: 91%
[9]
  TERT inhibition (active/not active): inactive
DU-145
  Activity: 89.1%
PC-3 [10]
  Activity: 81.46%
A498
  Activity: 68.23%

## O=C1c2ccccc2C(=O)c2c1ccc1nc(CN3CCCCC3)[nH]c21
PC-3 [2]
  IC50: 10.3 µM
[3]
  Activity: 7%
[4]
  Activity: 44%
[5]
  Activity: 76%
[6]
  viability at 100 µM: 20%
[7]
  viability at 10 µM: 79%
[8]
  viability at 1 µM: 111%
[9]
  TERT inhibition (active/not active): inactive
IMR-90
  IC50: 100 µM
[11]
  Activity: Non-toxic
DU-145
  Activity: 81.94%
PC-3 [10]
  Activity: 74.9%
A498
  Activity: 61.84%

## CCN(CC)Cc1nc2ccc3c(c2[nH]1)C(=O)c1ccccc1C3=O
COLO 205
  Activity: 81%
MOLT-4
  Activity: -9.43%
PC-3 [2]
  IC50: 10.3 µM
[3]
  Activity: 0%
[4]
  Activity: 32%
[5]
  Activity: 91%
[6]
  viability at 100 µM: 0%
[7]
  viability at 10 µM: 55%
[8]
  viability at 1 µM: 101%
[9]
  TERT inhibition (active/not active): inactive
PC-3 [10]
  Activity: 73.54%
A498
  Activity: 49.5%

## O=C1c2ccccc2C(=O)c2c1ccc1nc(CCN3CCN(c4ncccn4)CC3)[nH]c21
PC-3 [2]
  IC50: > 30 µM
[3]
  Activity: 0%
[4]
  Activity: 35%
[5]
  Activity: 83%
[6]
  viability at 100 µM: 0%
[7]
  viability at 10 µM: 84%
[8]
  viability at 1 µM: 91%
[9]
  TERT inhibition (active/not active): inactive
IMR-90
  IC50: 100 µM
[11]
  Activity: Non-toxic

## O=C1c2ccccc2C(=O)c2c1ccc1nc(CCN3CCN(Cc4ccccc4)CC3)[nH]c21
PC-3 [2]
  IC50: 16 µM
[3]
  Activity: 0%
[4]
  Activity: 5%
[5]
  Activity: 73%
[6]
  viability at 100 µM: 6%
[7]
  viability at 10 µM: 54%
[8]
  viability at 1 µM: 96%
[9]
  TERT inhibition (active/not active): inactive
IMR-90
  IC50: 100 µM
[11]
  Activity: Non-toxic

## CCN1CCN(Cc2nc3ccc4c(c3[nH]2)C(=O)c2ccccc2C4=O)CC1
PC-3 [2]
  IC50: 6.5 µM
[3]
  Activity: 0%
[4]
  Activity: 14%
[5]
  Activity: 92%
[6]
  viability at 100 µM: 0%
[7]
  viability at 10 µM: 35%
[8]
  viability at 1 µM: 86%
[9]
  TERT inhibition (active/not active): Active
[12]
  inhibition: inactive
[13]
  IC50: > 10 µM

## CN(CCc1ccccn1)Cc1nc2ccc3c(c2[nH]1)C(=O)c1ccccc1C3=O
PC-3 [2]
  IC50: 14.2 µM
[3]
  Activity: 0%
[4]
  Activity: 51%
[5]
  Activity: 96%
[6]
  viability at 100 µM: 0%
[7]
  viability at 10 µM: 99%
[8]
  viability at 1 µM: 104%
[9]
  TERT inhibition (active/not active): inactive
DU-145
  Activity: 99.83%
PC-3 [10]
  Activity: 83.7%
A498
  Activity: 69.6%

## O=C1c2ccccc2C(=O)c2c1ccc1nc(CN3CCN(c4ccccc4)CC3)[nH]c21
PC-3 [2]
  IC50: > 30 µM
[3]
  Activity: 6%
[4]
  Activity: 77%
[5]
  Activity: 92%
[6]
  viability at 100 µM: 18%
[7]
  viability at 10 µM: 54%
[8]
  viability at 1 µM: 90%
[9]
  TERT inhibition (active/not active): inactive
DU-145
  Activity: 77.91%
PC-3 [10]
  Activity: 90.69%
A498
  Activity: 75.09%

## CN1CCN(CCc2nc3ccc4c(c3[nH]2)C(=O)c2ccccc2C4=O)CC1
PC-3 [2]
  IC50: 17.3 µM
[3]
  Activity: 0%
[4]
  Activity: 7%
[5]
  Activity: 74%
[6]
  viability at 100 µM: 0%
[7]
  viability at 10 µM: 32%
[8]
  viability at 1 µM: 87%
[9]
  TERT inhibition (active/not active): inactive

## CN1CCN(Cc2nc3ccc4c(c3[nH]2)C(=O)c2ccccc2C4=O)CC1
MOLT-4
  Activity: -13.44%
PC-3 [2]
  IC50: 6.5 µM
[3]
  Activity: 6%
[4]
  Activity: 23%
[5]
  Activity: 106%
[6]
  viability at 100 µM: 0%
[7]
  viability at 10 µM: 35%
[8]
  viability at 1 µM: 87%
[9]
  TERT inhibition (active/not active): Active
[12]
  inhibition: inactive
[13]
  IC50: > 10 µM
PC-3 [10]
  Activity: 60.08%
A498
  Activity: 69.36%
[14]
  Activity: 62.93%

## O=C1c2ccccc2C(=O)c2c1ccc1nc(CNCc3ccc(C(F)(F)F)cc3)[nH]c21
PC-3 [2]
  IC50: 7.6 µM
[3]
  Activity: 2%
[4]
  Activity: 8%
[5]
  Activity: 52%
[6]
  viability at 100 µM: 0%
[7]
  viability at 10 µM: 11%
[8]
  viability at 1 µM: 74%
[9]
  TERT inhibition (active/not active): inactive

## O=C1c2ccccc2C(=O)c2c1ccc1nc(CN3CCC(CCCC4CCNCC4)CC3)[nH]c21
PC-3 [2]
  IC50: 13.8 µM
[3]
  Activity: 3%
[4]
  Activity: 8%
[5]
  Activity: 96%
[6]
  viability at 100 µM: 0%
[7]
  viability at 10 µM: 0%
[8]
  viability at 1 µM: 97%
[9]
  TERT inhibition (active/not active): Active
[12]
  inhibition: inactive
[13]
  IC50: 5 µM

## O=C1c2ccccc2C(=O)c2c1ccc1nc(CNCc3ccc4c(c3)OCO4)[nH]c21
PC-3 [2]
  IC50: 22.5 µM
[3]
  Activity: 1%
[4]
  Activity: 75%
[5]
  Activity: 75%
[6]
  viability at 100 µM: 14%
[7]
  viability at 10 µM: 103%
[8]
  viability at 1 µM: 109%
[9]
  TERT inhibition (active/not active): inactive
